Assay results reported in ChEMBL document CHEMBL1671834, “Novel 3-aryl indoles as progesterone receptor antagonists for uterine fibroids” (ACS Med Chem Lett, 2011).
The source made the active and inactive calls. No cut-off for these calls is given here.

Columns and labels:
[1] = system: Oryctolagus cuniculus; test: Antagonist activity at progesterone receptor in estrogen-primed immature New Zealand White rabbit assessed as inhibition of progesterone-induced endometrial transformation at 1 mg/kg, sc by McPhail assay; type: functional, organism-based; design: dose 1 mg/kg
In short: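 Immature rabbits primed with estrogen, given progesterone 1 mg/kg with test compound at various sc doses. Endometrial transformation scored by McPhail Index.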

[2] = Tmax in rat; type: ADME, organism-based; conditions: in vivo
In short: (§1)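 Compound given to rats as an oral suspension. Bioavailability, tmax, elimination half-life, volume of distribution and clearance determined.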

[3] = system: Rattus norvegicus; test: Antagonist activity at progesterone receptor in orally dosed ovariectomized Sprague-Dawley rat assessed as reversal of R5020-induced down-regulation of estradiol-induced increase in complement 3 mRNA expression by C3 rat uterine assay; type: functional; conditions: po
In short: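 Ovariectomized rats dosed orally (mg/kg dose response). Estrogen (E2, 0.05 mg/kg) induces complement C3 mRNA in uterus. Progestin R5020 (0.1 mg/kg) down-regulates it. Read-out is reversal of the R5020 effect, expressed as fold over asoprisnil (5 mg/kg). ED50 derived from the dose response.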

[4] = system: Oryctolagus cuniculus; test: Agonist activity at progesterone receptor in estrogen-primed immature New Zealand White rabbit assessed as stimulation of progesterone-induced endometrial transformation at 30 mg/kg, sc by McPhail assay; type: functional, organism-based; design: dose 30 mg/kg
In short: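 Immature rabbits primed with estrogen, dosed sc without progesterone. Endometrial transformation scored by McPhail Index.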

[5] = Elimination half life in rat; type: ADME, organism-based; conditions: in vivo; in short: as §1
[6] = Clearance in rat; type: ADME, organism-based; conditions: in vivo; in short: as §1
[7] = Volume of distribution in rat; type: ADME, organism-based; conditions: in vivo; in short: as §1
[8] = Oral bioavailability in rat; type: ADME, organism-based; conditions: in vivo; in short: as §1

CC(C)n1cc(-c2ccc(C#N)c(F)c2)c2ccc(NS(C)(=O)=O)cc21
Activity [1]: Active | Tmax [2]: 4 h | ED50 [3]: 0.33 mg/kg | Activity [4]: Active | half-life [5]: 19.8 h | clearance [6]: 2.5 mL/min/kg | Vd [7]: 2.3 L/kg | bioavailability [8]: 31.4%
